The source made the active and inactive calls. The rule behind the calls is not given here.
What was measured:
[1] = Clearance in Sprague-Dawley rat at 20 mg/kg, po by HPLC analysis; assay type: ADME, organism-based; details: in vivo
In short: (§1)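 Male Sprague-Dawley rats (180−220 g), 4 per group, dosed at 5 mg/kg i.v., 20 mg/kg i.p. or 20 mg/kg p.o. Parameters given as mean ± SD (n = 4).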

[2] = AUC in Sprague-Dawley rat at 5 mg/kg, iv measured up to 48 hrs post administration by HPLC analysis; assay type: ADME, organism-based; parameters: dose 5 mg/kg, time < 48 hr, route intravenous; details: in vivo; in short: as §1
[3] = Half life in Sprague-Dawley rat at 5 mg/kg, iv by HPLC analysis; assay type: ADME, organism-based; details: in vivo; in short: as §1
[4] = MRT in Sprague-Dawley rat at 20 mg/kg, ip by HPLC analysis; assay type: ADME, organism-based; details: in vivo; in short: as §1
MCF7 [5] = test: Induction of cell cycle arrest in human MCF7 cells assessed as accumulation at G0/G1 phase at 1 uM after 24 hrs by propidium iodide-staining based flow cytometry (reference value: 56.03%); assay type: functional
HepG2 = test: Induction of cell cycle arrest in human HepG2 cells at 1 uM after 24 hrs by propidium iodide-staining based flow cytometry; assay type: functional
MCF7 [6] = test: Induction of cell cycle arrest in human MCF7 cells assessed as accumulation at G2/M phase at 1 uM after 24 hrs by propidium iodide-staining based flow cytometry (reference value: 12.41%); assay type: functional
MCF7 [7] = test: Induction of apoptosis in human MCF7 cells assessed as upregulation of Bax mRNA levels at 1 uM after 24 hrs by RT-qPCR analysis; assay type: functional, cell-based
MCF7 [8] = test: Induction of apoptosis in human MCF7 cells assessed as viable cells at 1 uM after 24 hrs by Annexin V-FITC/propidium iodide-staining based flow cytometry (reference value: 98.2%); assay type: functional; details: MCF7, 24 h, read-out: Activity
[9] = Bioavailability in Sprague-Dawley rat at 20 mg/kg, ip measured up to 48 hrs after administration by HPLC analysis; assay type: ADME, organism-based; details: in vivo; in short: as §1
Caco-2 = test: Antiproliferative activity against human Caco2 cells after 48 hrs by MTT assay; assay type: functional, cell-based; details: Caco-2, 48 h
MCF7 [10] = test: Induction of cell cycle arrest in human MCF7 cells assessed as upregulation of p27 expression at 1 uM after 24 hrs by Western blot analysis; assay type: functional, cell-based
In short: (§2)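 p21 and p27 protein levels were measured by Western blot in MCF7 cells treated at 1 µM for 24 h.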

Mus musculus [11] = test: Toxicity in BALB/c nude mouse xenografted with human MCF7 cells assessed as change in body weight at 10 mg/kg, ip administered every other day relative to control; assay type: organism-based; details: in vivo
In short: (§3)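 MCF7 cells transplanted orthotopically into the breast of athymic nude mice. Dosing at 10 mg/kg i.p. in vehicle of polyoxyethylated castor oil/ethanol/saline 1:1:18, with vehicle and saline control groups. Body weight, tumor volume and serum calcium followed.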

[12] = Drug uptake in human MCF7 cells at 1 uM after 10 mins by HPLC analysis; assay type: ADME, cell-based; details: mcf7, 10 min
In short: (§4)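 MCF7 cells were given 1 µM compound in medium with 10% FBS for 10 or 30 min. Cells and medium were extracted separately with chloroform/methanol (3:1, v/v) and analysed by HPLC. Mean ± SEM, n = 3.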

MCF7 [13] = test: Induction of apoptosis in human MCF7 cells assessed as necrotic cells at 1 uM after 24 hrs by Annexin V-FITC/propidium iodide-staining based flow cytometry (reference value: 0.031%); assay type: functional
[14] = Half life in Sprague-Dawley rat at 20 mg/kg, ip by HPLC analysis; assay type: ADME, organism-based; details: in vivo; in short: as §1
MCF7 [15] = test: Induction of cell cycle arrest in human MCF7 cells assessed as upregulation of p27 mRNA levels at 1 uM after 24 hrs by RT-qPCR analysis; assay type: functional, cell-based
In short: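 p21 and p27 mRNA levels were measured by real-time quantitative PCR in MCF7 cells treated at 1 µM for 24 h.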

[16] = Oral bioavailability in Sprague-Dawley rat at 20 mg/kg measured up to 48 hrs after administration by HPLC analysis; assay type: ADME, organism-based; details: in vivo; in short: as §1
[17] = MRT in Sprague-Dawley rat at 5 mg/kg, iv by HPLC analysis; assay type: ADME, organism-based; details: in vivo; in short: as §1
MCF7 [18] = test: Antitumor activity against human MCF7 cells xenografted in BALB/c nude mouse assessed as tumor growth inhibition at 10 mg/kg, ip administered every other day; assay type: functional, organism-based; in short: as §3
[19] = AUC in Sprague-Dawley rat at 20 mg/kg, po measured up to 48 hrs post administration by HPLC analysis; assay type: ADME, organism-based; parameters: time < 48 hr, dose 20 mg/kg, route oral; details: in vivo; in short: as §1
MCF7 [20] = test: Induction of cell cycle arrest in human MCF7 cells assessed as upregulation of p21 expression at 1 uM after 24 hrs by Western blot analysis; assay type: functional, cell-based; in short: as §2
[21] = Clearance in Sprague-Dawley rat at 5 mg/kg, iv measured up to 48 hrs post administration by HPLC analysis; assay type: ADME, organism-based; details: in vivo; in short: as §1
MCF7 [22] = test: Induction of apoptosis in human MCF7 cells assessed as upregulation of Bak mRNA levels at 1 uM after 24 hrs by RT-qPCR analysis; assay type: functional, cell-based
L02 = test: Antiproliferative activity against human L02 cells after 48 hrs by MTT assay; assay type: cell-based; details: L02, 48 h
PC-3 = test: Antiproliferative activity against human PC3 cells after 48 hrs by MTT assay; assay type: functional, cell-based; details: PC-3, 48 h
[23] = Clearance in Sprague-Dawley rat at 20 mg/kg, ip by HPLC analysis; assay type: ADME, organism-based; details: in vivo; in short: as §1
MCF7 [24] = test: Induction of apoptosis in human MCF7 cells assessed as late apoptotic cells at 1 uM after 24 hrs by Annexin V-FITC/propidium iodide-staining based flow cytometry (reference value: 0.062%); assay type: functional
[25] = molecular target: T1, Vitamin D3 receptor (Homo sapiens) (UniProt P11473); test: Transactivation of human GAL4-fused VRD expressed in HEK293 cells co-transfected with human RXRalpha/VDRE after 24 hrs by dual luciferase reporter gene assay; assay type: cell-based
T1 sequence (whole entry): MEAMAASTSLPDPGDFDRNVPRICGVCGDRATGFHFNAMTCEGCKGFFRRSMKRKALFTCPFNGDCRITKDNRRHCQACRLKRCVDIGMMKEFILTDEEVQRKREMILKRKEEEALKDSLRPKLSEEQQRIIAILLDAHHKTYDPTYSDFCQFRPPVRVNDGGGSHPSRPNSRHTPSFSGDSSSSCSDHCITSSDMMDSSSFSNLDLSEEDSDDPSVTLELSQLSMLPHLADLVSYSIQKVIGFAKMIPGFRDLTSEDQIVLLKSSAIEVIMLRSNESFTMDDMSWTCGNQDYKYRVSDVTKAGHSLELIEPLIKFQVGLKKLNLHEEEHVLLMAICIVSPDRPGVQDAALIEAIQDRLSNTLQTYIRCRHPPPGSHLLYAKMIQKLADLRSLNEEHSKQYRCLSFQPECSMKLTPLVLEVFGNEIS

Vitamin D3 receptor = molecular target: T2, Vitamin D3 receptor (Homo sapiens, UniProt P11473); test: Displacement of fluormone VDR red from human full length VDR after 4 hrs by fluorescence polarization assay
T2 sequence (P11473 whole entry): T1 sequence (whole entry)

Mus musculus [26] = test: Toxicity in BALB/c nude mouse xenografted with human MCF7 cells assessed increase in serum calcium levels at 10 mg/kg, ip administered every other day relative to control; assay type: organism-based; details: in vivo; in short: as §3
[27] = MRT in Sprague-Dawley rat at 20 mg/kg, po by HPLC analysis; assay type: ADME, organism-based; details: in vivo; in short: as §1
[28] = Drug uptake in human MCF7 cells at 1 uM after 30 mins by HPLC analysis; assay type: ADME, cell-based; details: mcf7, 0.5 h; in short: as §4

| SMILES | CL/F [1] | AUC at 48 h [2] | half-life [3] | MRT [4] | Activity (MCF7 [5]) | Activity (HepG2) | Activity (MCF7 [6]) | Activity (MCF7 [7]) | viability at 1 µM (MCF7 [8]) | bioavailability [9] | IC50 (Caco-2) | Activity (MCF7 [10]) | Activity (Mus musculus [11]) | Drug uptake [12] | Activity (MCF7 [13]) | half-life [14] | Activity (MCF7 [15]) | bioavailability [16] | MRT [17] | TGI (MCF7 [18]) | also measured |
| --- | --- | --- | --- | --- | --- | --- | --- | --- | --- | --- | --- | --- | --- | --- | --- | --- | --- | --- | --- | --- | --- |
| CCN(CC)CCCNC(=O)c1ccc(C(CC)(CC)c2ccc(OCCC(O)(CC)CC)c(C)c2)n1CC | 15.5 mL/min | 25200 ng·h/mL | 2.97 h | 9.3 h | 70.15% | Active | 4.72% | Active | 85.7% | 30.2% | 17 nM | Active | Non-Toxic | Active | 0.23% | 6.21 h | Active | 21.3% | 3.85 h | Active | AUC at 48 h [19]: 21500 ng·h/mL; Activity (MCF7 [20]): Active; clearance [21]: 3.5 mL/min; Activity (MCF7 [22]): Active; IC50 (L02): 370 nM; IC50 (PC-3): 40 nM; CL/F [23]: 11.3 mL/min; Activity (MCF7 [24]): 4.49%; Activity [25]: Dose-dependent effect; IC50 (Vitamin D3 receptor): 296 nM; Activity (Mus musculus [26]): Non-Toxic; MRT [27]: 11 h; Drug uptake [28]: Active |
| CCn1c(C(=O)NCCCN2CCOCC2)ccc1C(CC)(CC)c1ccc(OCCC(O)(CC)CC)c(C)c1 | 21.8 mL/min | 10400 ng·h/mL | 4.75 h | 17.6 h | 70.41% | Active | 6.96% | Active | 87.3% | 62.5% | 2720 nM | Active | Non-Toxic | 37.9% | 0.2% | 11.7 h | Active | 36.8% | 7.55 h | Active | AUC at 48 h [19]: 15300 ng·h/mL; Activity (MCF7 [20]): Active; clearance [21]: 8.17 mL/min; Activity (MCF7 [22]): Active; IC50 (L02): 2860 nM; IC50 (PC-3): 1570 nM; CL/F [23]: 13 mL/min; Activity (MCF7 [24]): 2.83%; Activity [25]: Dose-dependent effect; IC50 (Vitamin D3 receptor): 406 nM; Activity (Mus musculus [26]): Non-Toxic; MRT [27]: 15.9 h; Drug uptake [28]: 38.2% |

Reference: ChEMBL document CHEMBL4033800, “Further Developments of the Phenyl-Pyrrolyl Pentane Series of Nonsteroidal Vitamin D Receptor Modulators as Anticancer Agents” (J Med Chem, 2018)
